Measured values taken from ChEMBL document CHEMBL1129520 (J Med Chem, 1996).

Tests used:
[1] = biological target: Histamine H1 receptor (Cavia porcellus) (UniProt P31389); experiment: […] activity tested against histamine H1 receptor on guinea pig ileum; assay type: functional, tissue-based
Method in brief: (§1)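 Isolated guinea pig ileum, standard functional H1 method. Each test run at least in triplicate.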

[2] = biological target: Histamine H2 receptor (Cavia porcellus) (UniProt P47747); experiment: […] activity tested against histamine H2 receptor on guinea pig atrium; assay type: functional, tissue-based; settings: Cardiac atrium
Chain of Histamine H2 receptor (Cavia porcellus) (P47747 whole entry): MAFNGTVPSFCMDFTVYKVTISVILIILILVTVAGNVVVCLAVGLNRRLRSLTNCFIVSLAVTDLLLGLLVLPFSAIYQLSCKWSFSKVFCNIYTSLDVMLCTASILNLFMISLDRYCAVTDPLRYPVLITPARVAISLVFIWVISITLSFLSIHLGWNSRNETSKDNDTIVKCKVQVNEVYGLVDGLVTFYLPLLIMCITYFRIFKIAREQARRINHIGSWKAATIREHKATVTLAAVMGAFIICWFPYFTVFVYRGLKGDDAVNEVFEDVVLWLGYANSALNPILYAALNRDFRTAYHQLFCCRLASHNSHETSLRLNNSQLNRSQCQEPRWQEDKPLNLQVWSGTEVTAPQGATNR
Method in brief: (§2)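 Isolated, spontaneously beating guinea pig right atrium, standard functional H2 method. Each test run at least in triplicate.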

[3] = biological target: T1, Histamine H3 receptor (Rattus norvegicus, UniProt Q9QYN8); experiment: Binding affinity towards Histamine H3 receptor on synaptosomes from rat cerebral cortex; assay type: subcellular, Brain
T1 sequence (Q9QYN8 whole entry): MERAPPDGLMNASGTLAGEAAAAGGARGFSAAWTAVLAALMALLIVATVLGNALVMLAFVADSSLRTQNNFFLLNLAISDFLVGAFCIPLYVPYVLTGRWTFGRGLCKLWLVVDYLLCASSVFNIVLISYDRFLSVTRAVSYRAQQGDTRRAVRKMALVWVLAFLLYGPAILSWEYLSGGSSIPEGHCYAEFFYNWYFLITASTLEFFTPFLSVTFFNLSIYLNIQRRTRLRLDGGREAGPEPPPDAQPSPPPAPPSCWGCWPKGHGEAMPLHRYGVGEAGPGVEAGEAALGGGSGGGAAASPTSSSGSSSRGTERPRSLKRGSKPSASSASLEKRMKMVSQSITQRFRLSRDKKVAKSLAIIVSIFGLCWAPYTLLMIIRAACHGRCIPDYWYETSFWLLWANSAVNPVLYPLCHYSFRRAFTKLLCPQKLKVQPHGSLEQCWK
Method in brief: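 Rat cerebral cortex homogenized in ice-cold 50 mM Na2HPO4/KH2PO4, pH 7.5, then washed membranes after two differential centrifugations. Incubated 60 min at 25 °C with [3H]-(R)-α-methylhistamine and drugs at various concentrations. Stopped by ice-cold dilution, vacuum-filtered through glass-fibre filters, scintillation counted. Nonspecific binding defined with 3 µM thioperamide.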

[4] = biological target: T1, Histamine H3 receptor; experiment: (§3) In vitro antagonistic activity tested against Histamine H3 receptor on synaptosomes from rat cerebral cortex; assay type: functional, subcellular, Brain
Method in brief: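 Preloaded 30 min with L-[3H]histidine (0.4 µM) at 37 °C in modified Krebs-Ringer. Washed, resuspended in 2 mM K+ medium, then depolarized 2 min with 2 or 30 mM K+ (final). […] Stopped by rapid centrifugation; liquid scintillation. Ki by Cheng-Prusoff; mean ± SEM, ≥3 determinations.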

[5] = biological target: T1, Histamine H3 receptor; experiment: as §3; assay type: functional, subcellular, Brain; remark: listed apart in the source
Method in brief: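 Rat cerebral cortex synaptosomes preincubated 30 min at 37 °C with L-[3H]histidine (0.4 µM) in modified Krebs-Ringer, washed, resuspended in 2 mM K+ medium. […] Ki via Cheng-Prusoff; mean ± SEM, at least three determinations.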

[6] = biological target: Histamine H2 receptor (Cavia porcellus) (UniProt P47747); experiment: […] activity against histamine H2 receptor on guinea pig atrium; assay type: functional, tissue-based; settings: Cardiac atrium; method in brief: as §2
[7] = biological target: T1, Histamine H3 receptor; experiment: In vitro antagonistic activity against histamine H3 receptor on rat cerebral cortex; assay type: functional, tissue-based
Method in brief: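 Synaptosomes were preloaded 30 min with L-[3H]histidine (0.4 µM) at 37 °C in modified Krebs-Ringer, then washed and resuspended in 2 mM K+ medium. […] The reaction was stopped by centrifugation and read by scintillation. Ki by Cheng-Prusoff, mean ± SEM, n≥3.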

[8] = biological target: Histamine H1 receptor (Cavia porcellus) (UniProt P31389); experiment: […] activity against histamine H1 receptor on guinea pig ileum; assay type: functional, tissue-based; method in brief: as §1
[9] = biological target: Histamine H3 receptor (Mus musculus) (UniProt P58406); experiment: In vivo antagonistic activity was tested against histamine H3 receptor after oral administration to mouse; assay type: functional, organism-based
Chain of Histamine H3 receptor (Mus musculus) (P58406 whole entry): as the sequence (Q9QYN8 whole entry) above, with T15A, A286T, A290G, R387H, I389V counted along it
Method in brief: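 Swiss mice dosed perorally. Read-out was the increase in brain Nτ-methylhistamine levels.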

Chain of Histamine H1 receptor (Cavia porcellus) (P31389 whole entry): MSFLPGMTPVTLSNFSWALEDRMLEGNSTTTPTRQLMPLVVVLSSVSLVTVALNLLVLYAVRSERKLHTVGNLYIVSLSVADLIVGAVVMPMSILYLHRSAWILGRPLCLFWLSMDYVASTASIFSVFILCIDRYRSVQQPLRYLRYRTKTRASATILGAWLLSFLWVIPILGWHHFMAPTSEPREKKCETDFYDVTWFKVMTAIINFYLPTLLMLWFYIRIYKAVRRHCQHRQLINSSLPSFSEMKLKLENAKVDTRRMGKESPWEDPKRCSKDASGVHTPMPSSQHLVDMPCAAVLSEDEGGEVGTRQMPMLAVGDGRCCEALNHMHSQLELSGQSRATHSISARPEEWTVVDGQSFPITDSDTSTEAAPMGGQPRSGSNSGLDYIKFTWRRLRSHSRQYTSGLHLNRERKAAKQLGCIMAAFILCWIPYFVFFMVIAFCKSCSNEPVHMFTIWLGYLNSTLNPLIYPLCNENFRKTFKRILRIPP

| SMILES | -Log KB [1] | -Log KB [2] | Ki [3] [nM] | Ki [4] [nM] | other results |
| --- | --- | --- | --- | --- | --- |
| Ic1cccc(OCCCc2c[nH]cn2)c1 | 6.2 | 5.6 |  |  |  |
| O=C(OCCCc1cnc[nH]1)c1ccccc1I |  |  | 20 | 39 |  |
| Ic1ccc(CCCOCCCc2c[nH]cn2)cc1 | 5.2 | 5.1 | 7.94 | 35 |  |
| Ic1cccc(OCCCc2cnc[nH]2)c1 |  |  | 2.51 | 17 |  |
| O=C(Nc1cccc(I)c1)OCCCc1c[nH]cn1 | 5.1 | 5.3 |  |  |  |
| Nc1c(I)cc(C(=O)OCCCc2cnc[nH]2)cc1I |  |  | 31.6 | 146 |  |
| O=C(CCc1ccc(I)cc1)OCCCc1c[nH]cn1 | 4.8 | 3.6 | 79.4 | 47 |  |
| O=C(OCCCc1c[nH]cn1)c1ccc(I)cc1 | 4.2 | 4.5 |  |  |  |
| S=C(NC1CCCCC1)N1CCC(c2cnc[nH]2)CC1 [THIOPERAMIDE] |  |  |  |  | Ki [5]: 3.98 nM; Kb [6]: > 10000 nM; Ki [7]: 2 nM |
| Nc1c(I)cc(C(=O)OCCCc2c[nH]cn2)cc1I | 5.9 | 4.6 |  |  |  |
| O=C(Cc1ccc(I)cc1)OCCCc1c[nH]cn1 | 4.5 | 3.6 |  |  |  |
| O=C(CCCc1ccc(I)cc1)OCCCc1cnc[nH]1 |  |  | 31.6 | 41 |  |
| O=C(OCCCc1cnc[nH]1)c1ccc(I)cc1 |  |  | 7.94 | 20 |  |
| O=C(Nc1cccc(I)c1)OCCCc1cnc[nH]1 |  |  | 7.94 | 16 |  |
| Cc1[nH]cnc1CSCCNC(=N)NCCCc1c[nH]cn1 [IMPROMIDINE] |  |  |  |  | Ki [5]: 63.1 nM; Kb [8]: > 10000 nM; Kb [6]: 501 nM |
| Ic1ccc(OCCCc2c[nH]cn2)cc1 | 6.2 | 5.2 |  |  |  |
| O=C(OCCCc1c[nH]cn1)c1cccc(I)c1 | 4.8 | 3.8 | 3.98 | 25 |  |

| SMILES | -Log KB [1] | -Log KB [2] | Ki [3] [nM] | Ki [4] [nM] | other results |
| --- | --- | --- | --- | --- | --- |
| O=C(NCc1ccc(I)cc1)OCCCc1c[nH]cn1 | 5.1 | 4.5 | 12.6 | 12 |  |
| Cc1ccc(C(=O)OCCCc2cnc[nH]2)cc1I |  |  | 5.01 | 30 |  |
| OCCCc1c[nH]cn1 |  |  | 631 |  | Ki [5]: 398 nM; ED50 [9]: > 10 mg/kg |
| Brc1ccc(COCCCc2c[nH]cn2)cc1 |  |  | 1.26 | 14 | ED50 [9]: > 10 mg/kg; Kb [8]: 1260 nM; Kb [6]: 12600 nM |
| O=C(Nc1ccc(I)cc1)OCCCc1c[nH]cn1 | 4.4 | 5.3 |  |  | ED50 [9]: > 10 mg/kg |
| O=C(Nc1ccc(I)cc1)OCCCc1cnc[nH]1 |  |  | 7.94 | 11 | Ki [5]: 10 nM |
| O=C(Cc1ccc(I)cc1)OCCCc1cnc[nH]1 |  |  | 12.6 | 14 |  |
| O=C(Nc1ccccc1I)OCCCc1cnc[nH]1 |  |  | 25.1 | 25 |  |
| Cc1ccc(C(=O)OCCCc2c[nH]cn2)cc1I | 4.9 | 4.2 |  |  |  |
| O=C(OCCCc1c[nH]cn1)c1ccccc1I | 5.9 | 4.6 |  |  |  |
| O=C(Nc1ccccc1I)OCCCc1c[nH]cn1 | 4.8 | 4.6 |  |  |  |
| Ic1cccc(COCCCc2c[nH]cn2)c1 | 5.8 | 5.8 | 1.26 | 7 | ED50 [9]: > 10 mg/kg |
| Ic1ccc(OCCCc2cnc[nH]2)cc1 |  |  | 3.16 | 22 |  |
| Ic1ccc(COCCCc2c[nH]cn2)cc1 [IODOPROXYFAN] | 5.8 | 5.2 | 1 | 5 | ED50 [9]: > 10 mg/kg |
| COc1ccc(CCC(=O)OCCCc2cnc[nH]2)cc1I |  |  | 200 | 232 |  |
| COc1ccc(CCC(=O)OCCCc2c[nH]cn2)cc1I | < 4 | 4.5 |  |  |  |
| O=C(CCCc1ccc(I)cc1)OCCCc1c[nH]cn1 | 4.8 | 4 |  |  |  |
